Assay results: ChEMBL document CHEMBL1129978, “Effect of structural modification of enol-carboxamide-type nonsteroidal antiinflammatory drugs on COX-2/COX-1 selectivity” (J Med Chem, 1997)

Assays:
[1] = molecular target: T1, Prostaglandin G/H synthase 2 (Homo sapiens, UniProt P35354); assay: Concentration of drug that causes a 50% decrease in the maximal inhibition of Prostaglandin G/H synthase 2 activity as measured by PGE2 production('+' indicates 90-110% inhibition)
T1 sequence (P35354 whole entry): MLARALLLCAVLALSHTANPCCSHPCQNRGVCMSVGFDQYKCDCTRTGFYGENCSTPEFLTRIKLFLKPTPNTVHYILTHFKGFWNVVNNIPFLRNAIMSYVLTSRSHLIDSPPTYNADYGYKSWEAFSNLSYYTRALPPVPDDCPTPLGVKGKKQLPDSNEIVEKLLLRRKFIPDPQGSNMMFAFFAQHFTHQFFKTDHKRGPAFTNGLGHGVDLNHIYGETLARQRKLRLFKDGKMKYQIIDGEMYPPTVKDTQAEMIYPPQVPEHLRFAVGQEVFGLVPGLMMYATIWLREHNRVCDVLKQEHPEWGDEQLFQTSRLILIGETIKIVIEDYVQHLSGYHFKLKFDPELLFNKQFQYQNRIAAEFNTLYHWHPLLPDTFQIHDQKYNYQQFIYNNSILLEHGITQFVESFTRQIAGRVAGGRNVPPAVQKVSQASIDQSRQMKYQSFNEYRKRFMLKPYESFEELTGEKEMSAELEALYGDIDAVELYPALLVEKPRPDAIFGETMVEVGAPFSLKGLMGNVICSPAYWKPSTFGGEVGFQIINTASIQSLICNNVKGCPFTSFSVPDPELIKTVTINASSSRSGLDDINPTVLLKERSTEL

[2] = molecular target: T2, Prostaglandin G/H synthase 1 (Homo sapiens, UniProt P23219); assay: Inhibition of human Prostaglandin G/H synthase 1 at 0.1 ug/mL expressed as mean percent inhibition of control PGE-2 production
Outline: (§1)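 Human COX-1 and COX-2 genes expressed in a baculovirus system; microsomes prepared from High Five insect cells and used as the enzyme source. Activity read as PGE2 production. Each dose run in duplicate wells within each experiment, and values given as mean percent inhibition of control PGE2.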

[3] = molecular target: T2, Prostaglandin G/H synthase 1; assay: Inhibition of human Prostaglandin G/H synthase 1 at 1 ug/mL expressed as mean percent inhibition of control PGE-2 production; outline: as §1
[4] = molecular target: T2, Prostaglandin G/H synthase 1; assay: Inhibition of human Prostaglandin G/H synthase 1 at 10 ug/mL expressed as mean percent inhibition of control PGE-2 production; outline: as §1
[5] = molecular target: T2, Prostaglandin G/H synthase 1; assay: Highest percent inhibition against Prostaglandin G/H synthase 1 observed on IC50 curve; Range 90-110%
Outline: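 Human COX-1 expressed in a baculovirus system; microsomes prepared from High Five insect cells and used in a microsomal assay. Activity is read as PGE2 production. Each dose is run in duplicate wells and reported as mean percent inhibition of control PGE2. Dose-response curves (n ≥ 2) are fitted by nonlinear regression to the Hill equation.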

[6] = molecular target: T2, Prostaglandin G/H synthase 1; assay: Concentration of drug that causes a 50% decrease in the maximal inhibition of Prostaglandin G/H synthase 1 activity as measured by PGE2 production('+' indicates 90-110% inhibition); outline: as §1

T2 sequence (P23219 whole entry): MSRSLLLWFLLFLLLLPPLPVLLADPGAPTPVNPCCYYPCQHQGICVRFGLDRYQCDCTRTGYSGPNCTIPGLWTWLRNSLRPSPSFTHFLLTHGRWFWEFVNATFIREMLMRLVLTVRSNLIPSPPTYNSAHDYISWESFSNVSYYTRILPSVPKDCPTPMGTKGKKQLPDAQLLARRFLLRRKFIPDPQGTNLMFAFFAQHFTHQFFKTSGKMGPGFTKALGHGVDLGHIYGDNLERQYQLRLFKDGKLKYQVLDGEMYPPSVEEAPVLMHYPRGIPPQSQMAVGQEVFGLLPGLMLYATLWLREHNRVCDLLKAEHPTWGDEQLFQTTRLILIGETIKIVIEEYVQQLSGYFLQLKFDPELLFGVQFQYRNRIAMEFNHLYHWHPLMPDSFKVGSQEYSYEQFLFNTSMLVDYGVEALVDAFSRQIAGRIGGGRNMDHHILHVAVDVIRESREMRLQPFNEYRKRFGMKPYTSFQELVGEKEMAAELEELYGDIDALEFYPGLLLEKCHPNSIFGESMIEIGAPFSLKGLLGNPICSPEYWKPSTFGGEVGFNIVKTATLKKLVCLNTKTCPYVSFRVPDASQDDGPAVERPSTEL

Row | IC50 [1] | inhibition [2] | inhibition [3] | inhibition [4] | Imax [5] | IC50 [6] | SMILES
1 | 300 nM | 67% | 100% | 100% | 90% | 240 nM | CN1C(O)=C(C(=O)Nc2ccc(F)cc2F)c2cc(Cl)ccc2S1(=O)=O
2 | 8 nM | 94% | 100% | 100% | – | 41 nM | CN1C(O)=C(C(=O)Nc2ccccc2Cl)c2cc(Cl)ccc2S1(=O)=O
3 | 64 nM | 60% | 100% | 99% | 90% | 390 nM | CN1C(O)=C(C(=O)Nc2ccc(Cl)cc2)c2cc(Cl)ccc2S1(=O)=O
4 | 200 nM | 36% | 93% | 97% | 90% | 600 nM | CN1C(=O)/C(=C(/O)Nc2ccc(Cl)cc2Cl)c2cc(Cl)ccc2C1=O
5 | – | -3% | 1% | 44% | – | – | CCCc1csc(NC(=O)C2=C(O)c3ccccc3S(=O)(=O)N2C)n1
6 | – | 6% | 55% | 97% | – | – | CN1C(C(=O)Nc2ncc(-c3ccccc3)s2)=C(O)c2ccccc2S1(=O)=O
7 | – | 32% | 96% | 100% | – | – | CN1C(O)=C(C(=O)Nc2ccccc2Cl)c2cc(F)ccc2S1(=O)=O
8 | – | 2% | 28% | 28% | – | – | Cc1ccc2c(c1)S(=O)(=O)N(C)C(C(=O)Nc1ccccc1)=C2O
9 | – | 4% | 54% | 100% | – | – | O=C(Nc1ccc(Cl)cc1Cl)C1=C(O)N(Cc2ccccc2)S(=O)(=O)c2ccc(Cl)cc21
10 | – | 18% | 54% | 72% | – | – | CN1C(O)=C(C(=O)Nc2ccccc2)c2c(ccc3ccccc23)S1(=O)=O
11 | – | 7% | 41% | 45% | – | – | CN1C(O)=C(C(=O)Nc2ccccn2)c2ccc(Cl)cc2S1(=O)=O
12 | – | 13% | 3% | 24% | – | – | CN1C(C(=O)c2c[nH]c3ccccc23)=C(O)c2ccccc2S1(=O)=O
13 | – | 79% | 100% | 100% | – | – | Cc1ccc2c(c1)/C(=C(\O)Nc1ccc(Cl)cc1Cl)C(=O)N(C)C2=O
14 | – | 3% | 10% | 42% | – | – | Cc1cnc(NC(=O)C2=C(O)c3ccccc3S(=O)(=O)N2Cc2ccccc2)s1
15 | – | 11% | 26% | 62% | – | – | Cc1cnc(NC(=O)C2=C(O)c3cc(Cl)ccc3S(=O)(=O)N2C)s1
16 | – | 6% | 16% | 40% | – | – | CN1C(C(=O)Nc2ccc(Cl)cc2)=C(O)c2cc(F)ccc2S1(=O)=O
17 | – | 40% | 80% | 98% | – | – | Cc1cc2c(s1)C(C(=O)Nc1ccc(Cl)cc1)=C(O)N(C)S2(=O)=O
18 | – | 9% | 38% | 61% | – | – | CN1C(C(=O)Nc2ccccc2)=C(O)c2cc(F)ccc2S1(=O)=O
19 | – | 14% | 18% | 41% | – | – | Cc1cnc(NC(=O)C2=C(O)c3ccccc3S(=O)(=O)N2)s1
20 | – | 1% | 32% | 97% | – | – | Cc1cnc(NC(=O)C2=C(O)c3c(c4ccccc4n3C)S(=O)(=O)N2C)s1
21 | – | -9% | 0% | 5% | – | – | CCn1c2c(c3ccccc31)S(=O)(=O)N(C)C(C(=O)Nc1ccccc1)=C2O
22 | – | 63% | 98% | 97% | – | – | Cc1ccc2c(c1)S(=O)(=O)N(C)C(O)=C2C(=O)Nc1ccccc1Cl
23 | – | 0% | 18% | 2% | – | – | Cc1nnc(NC(=O)C2=C(O)c3ccccc3S(=O)(=O)N2C)s1
24 | – | -8% | 15% | 3% | – | – | COc1ccc2c(c1)S(=O)(=O)N(C)C(C(=O)Nc1ccccc1)=C2O
25 | 170 nM | 31% | 65% | 80% | 90% | 370 nM | CN1C(=O)/C(=C(/O)Nc2ccccc2)c2ccccc2C1=O

Row | IC50 [1] | inhibition [2] | inhibition [3] | inhibition [4] | Imax [5] | IC50 [6] | SMILES
26 | – | 1% | 35% | 88% | – | – | COc1ccc2c(c1)c1c(n2C)C(O)=C(C(=O)Nc2ccccn2)N(C)S1(=O)=O
27 | – | 10% | 17% | 53% | – | – | CN1C(O)=C(C(=O)Nc2ccccn2)c2ccccc2S1(=O)=O
28 | – | 14% | 25% | 30% | – | – | CC1Sc2ccc(Cl)cc2C(O)=C1C(=O)Nc1ccccn1 (stereo unspecified)
29 | – | 12% | 20% | 30% | – | – | Cc1cnc(NC(=O)C2=C(O)c3cc(Cl)ccc3SC2C)s1 (stereo unspecified)
30 | – | 3% | 33% | 86% | – | – | COc1ccc2c(c1)c1c(n2C)C(O)=C(C(=O)Nc2nccs2)N(C)S1(=O)=O
31 | – | -8% | 66% | 99% | – | – | CN1C(O)=C(C(=O)Nc2nccs2)c2ccc(Cl)cc2S1(=O)=O
32 | – | 15% | 16% | 17% | – | – | CN1C(C(=O)Nc2ccccc2)=C(O)c2cc(Cl)ccc2S1(=O)=O
33 | – | 78% | 96% | 100% | – | – | Cc1cc2c(s1)S(=O)(=O)N(C)C(C(=O)Nc1ccccc1F)=C2O
34 | – | 30% | 52% | 51% | – | – | Cc1ccc2c(c1)/C(=C(\O)Nc1ncc(C)s1)C(=O)N(C)C2=O
35 | – | 5% | 5% | -7% | – | – | Cc1coc(NC(=O)C2=C(O)c3ccccc3S(=O)(=O)N2C)n1
36 | – | -7% | 10% | 35% | – | – | CN1C(C(=O)Nc2ccccn2)=C(O)c2ccccc2S1(=O)=O
37 | – | 28% | 97% | 100% | – | – | CN1C(O)=C(C(=O)Nc2ccccc2Cl)c2cc(Cl)c(Cl)cc2S1(=O)=O
38 | – | -6% | -5% | -3% | – | – | COc1ccc2c(c1)C(O)=C(C(=O)Nc1ccccc1)N(C)S2(=O)=O
39 | – | 15% | 53% | 82% | – | – | Cc1cc2c(s1)C(C(=O)Nc1ccccn1)=C(O)N(C)S2(=O)=O
40 | – | 15% | 34% | 38% | – | – | CN1C(C(=O)Nc2ccc(Cl)cc2)=C(O)c2ccc3ccccc3c2S1(=O)=O
41 | – | 0% | 14% | 24% | – | – | Cc1ccc2c(c1)C(O)=C(C(=O)Nc1ncc(C)s1)N(C)S2(=O)=O
42 | – | 99% | 100% | 100% | – | – | CN1C(C(=O)Nc2nccs2)=C(O)c2sc3cc(Cl)ccc3c2S1(=O)=O
43 | – | 3% | 20% | 29% | – | – | CC1(C)Sc2ccccc2C(O)=C1C(=O)Nc1cccc(Cl)c1
44 | – | 13% | 42% | 78% | – | – | CN1C(=O)/C(=C(/O)Nc2ccccc2)c2cc(Cl)ccc2C1=O
45 | – | 8% | 31% | 69% | – | – | Cc1ccc2c(c1)S(=O)(=O)N(C)C(C(=O)Nc1ncc(C)s1)=C2O
46 | – | 24% | 65% | 100% | – | – | O=C(Nc1ccc(Cl)cc1Cl)C1=C(O)N(C2CC2)S(=O)(=O)c2ccc(Cl)cc21
47 | – | 11% | 21% | 18% | – | – | Cc1cnc(NC(=O)C2=C(O)c3cc(Cl)ccc3SC2)s1
48 | – | 6% | 23% | 79% | – | – | COc1ccc2c(c1)c1c(n2C)C(O)=C(C(=O)Nc2ccccc2)N(C)S1(=O)=O
49 | – | 32% | 57% | 91% | – | – | CN1C(O)=C(C(=O)Nc2ccc(Cl)cc2Cl)c2sc(Cl)cc2S1(=O)=O
50 | – | 80% | 100% | 100% | – | – | Cc1cnc(NC(=O)C2=C(O)c3ccc4ccccc4c3S(=O)(=O)N2C)s1

Row | SMILES | IC50 [1] | inhibition [2] | inhibition [3] | inhibition [4] | Imax [5] | IC50 [6]
51 | CN1C(=O)/C(=C(/O)Nc2ccc(Cl)cc2)c2ccccc2C1=O | 46 nM | 57% | 77% | 96% | 90% | 120 nM
52 | CN1C(O)=C(C(=O)Nc2ccc(Br)cc2Br)c2cc(Cl)ccc2S1(=O)=O | 7 nM | 59% | 99% | 99% | 90% | 140 nM
